These results are taken from ChEMBL document CHEMBL1152313, “Cytotoxic and HIF-1alpha inhibitory compounds from Crossosoma bigelovii” (J Nat Prod, 2009).

In one data set the test system is HT-29. Put plainly: Cytotoxicity against human HT-29 cells by MTT assay. It counts as functional. An outline of the steps: (§1)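 Cells were grown in MEM with 10% fetal calf serum, 0.1 g L⁻¹ penicillin G and 0.1 g L⁻¹ streptomycin sulfate. They were seeded into 96-well plates one day before dosing and incubated overnight at 37 °C. Compounds were dissolved in DMSO, diluted in medium to several concentrations and left on the cells for six days. Survival was read colorimetrically by MTT at 547 nm, with adriamycin as reference.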

The subject of another data set is MCF7. Put plainly: Cytotoxicity against human MCF7 cells by MTT assay. Format: functional. An outline of the steps:
as §1

The subject of a further data set is A549. Put plainly: Cytotoxicity against human A549 cells by MTT assay. It counts as functional.
Data set [1] concerns the target T1, Hypoxia inducible factors; HIF-1-alpha, HIF-2-alpha (Homo sapiens, UniProt Q16665+Q99814). As to the kind of experiment: Inhibition of HIF1 activation in human U251 cells stably transfected in pGL2-TK-HRE plasmid under hypoxic condition after 16 to 24 hrs by luciferase reporter gene assay. Format: cell-based. The conditions noted are these: u-251.
Data set [2] relates to U-251. As to the kind of experiment: Growth inhibition of human U251 cells stably transfected with pGL3 plasmid after 24 hrs. It counts as cell-based. The settings on record: u-251, 24 h.
The test system of data set [3] is U-251. As to the kind of experiment: Growth inhibition of human U251 cells stably transfected with pGL2-TK-HRE plasmid after 24 hrs. Format: cell-based. The conditions noted are these: u-251, 24 h.
Data set [4] relates to U-251. As to the kind of experiment: Reduction in VEGF mRNA expression in wild type human U251 cells under hypoxic condition after 8 hrs. It counts as functional, cell-based. In a few lines: (§2)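 Wild-type U251 cells treated 8 or 16 h under hypoxia (1% O₂, 37 °C). Total RNA isolated; 500 ng reverse-transcribed (10 min 25 °C, 30 min 48 °C, 5 min 95 °C). VEGF or CA9 transcript quantified by real-time PCR on 5 ng cDNA in triplicate (2 min 50 °C, 10 min 95 °C, then 40 cycles of 15 s 95 °C and 1 min 60 °C).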

In data set [5] the target is T1, Hypoxia inducible factors; HIF-1-alpha, HIF-2-alpha. As to the kind of experiment: Inhibition of HIF1 activation in human U251 cells transiently transfected in pGL2-TK-HRE plasmid under hypoxic condition at 0.1 to 0.005 uM after 16 hrs by luciferase reporter gene assay. It counts as cell-based. The conditions noted are these: U-251. An outline of the steps:
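Wild-type U251 cells transiently transfected with pGL2-TK-HRE using Effectene for 16 h. Medium then changed and compound added for 16 h under hypoxia (1% O₂, 5% CO₂, 37 °C) or normoxia (21% O₂). Luciferase read with Steady Glo reagent.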

Data set [6] relates to U-251. Put plainly: Reduction in carbonic anhydrase 9 mRNA expression in wild type human U251 cells under hypoxic condition at 0.1 uM after 16 hrs. It counts as functional, cell-based. In a few lines:
as §2

In data set [7] the test system is U-251. As to the kind of experiment: Reduction in VEGF mRNA expression in wild type human U251 cells under hypoxic condition after 16 hrs. It counts as functional, cell-based. An outline of the steps: as §2
In data set [8] the test system is U-251. As to the kind of experiment: Inhibition of HIF1alpha protein expression in wild type human U251 cells under hypoxic condition at 0.025 uM treated 8 hrs before hypoxia induction. Format: functional, cell-based.
The target in data set [9] is T1, Hypoxia inducible factors; HIF-1-alpha, HIF-2-alpha. Put plainly: Inhibition of HIF1 activation in human U251 cells stably transfected in pGL3 plasmid under hypoxic condition assessed as reduction of luciferase expression at 0.062 uM after 16 to 24 hrs by luciferase reporter gene assay. The arrangement: scale not given: the % may be the effect or the level left. It counts as cell-based. The conditions noted are these: U-251.

Data set [10] has as its system U-251. Put plainly: Inhibition of HIF1alpha protein expression in wild type human U251 cells under hypoxic condition at 0.025 uM treated 16 hrs before hypoxia induction. Format: functional, cell-based.
For data set [11], the target named is T1, Hypoxia inducible factors; HIF-1-alpha, HIF-2-alpha. As to the kind of experiment: Inhibition of HIF1 activation in human U251 cells stably transfected in pGL2-TK-HRE plasmid under hypoxic condition assessed as reduction of luciferase expression at 0.062 uM after 16 to 24 hrs by luciferase reporter gene assay. Format: cell-based. Details: scale not given: the % may be the effect or the level left. The settings on record: U-251.

The test system of data set [12] is U-251. Put plainly: Reduction in carbonic anhydrase 9 mRNA expression in wild type human U251 cells under hypoxic condition at 0.1 uM after 8 hrs. It counts as functional, cell-based. In a few lines: as §2

Structures are written as SMILES. Calls of active or inactive are those of the source. The rule behind the calls is not given here.

As for `COc1c(O)cc2oc(C)cc(=O)c2c1O` [PISONIN B], the GI50 in the data set on HT-29 was 180 µM; with MCF7 it was greater than 450 µM; in the data set on A549, 225 µM.
On to `CO[C@H]1[C@H](O[C@H]2CC[C@]3(C=O)[C@H]4CC[C@]5(C)[C@@H](C6=CC(=O)OC6)CC[C@]5(O)[C@@H]4CC[C@]3(O)C2)O[C@H](C)C[C@H]1O[C@@H]1O[C@H](CO)[C@@H](O)[C@H](O)[C@H]1O`, for which the GI50 in the data set with HT-29 amounted to 0.07 µM; with MCF7, 0.01 µM; in the data set with A549, 0.008 µM. Besides, the EC50 in data set [1] was 0.6 µM. For the same compound, the Activity result in the data set on U-251 [2] and with U-251 [3] was “Non-toxic” throughout.
For `COc1cccc2c1C(=O)c1c(O)c3c(c(O)c1C2=O)C[C@@](O)(C(=O)CO)C[C@@H]3O[C@H]1C[C@H](N)[C@H](O)[C@H](C)O1` [DOXORUBICIN], the GI50 was 0.06 µM in the data set on HT-29, 0.1 µM in the data set on MCF7 and 0.007 µM with A549. The same compound yielded an EC50 in data set [1] of 0.12 µM.
As to `Cc1cc(=O)c2c(O)cc(O)cc2o1` [NOREUGENIN], the GI50 with HT-29, in the data set on MCF7 and in the data set on A549 was greater than 50 µM throughout.
As to `Cc1cc(=O)c2c(O)cc(O[C@@H]3O[C@H](CO[C@@H]4O[C@@H](C)[C@H](O)[C@@H](O)[C@H]4O)[C@@H](O)[C@H](O)[C@H]3O)cc2o1`, the GI50 with HT-29 came to 6 µM; in the data set with MCF7 it was 0.8 µM; in the data set on A549 it was 0.4 µM.
Consider `CO[C@H]1C[C@H](O[C@H]2CC[C@]3(C=O)[C@H]4CC[C@]5(C)[C@@H](C6=CC(=O)OC6)CC[C@]5(O)[C@@H]4CC[C@]3(O)C2)O[C@H](C)[C@H]1O[C@@H]1O[C@H](CO)[C@@H](O)[C@H](O)[C@H]1O`, for which the Activity result in the data set with U-251 [2] and in the data set with U-251 [3] was “Non-toxic” each time.
In the case of `COc1cc(O)c2c(=O)cc(C)oc2c1` [EUGENIN], the results for the GI50 in the data set with HT-29, in the data set on MCF7 and in the data set on A549 were 25 µM, 10 µM and 14 µM, respectively.
For the compound `CC[C@@]1(O)C(=O)OCc2c1cc1n(c2=O)Cc2cc3c(CN(C)C)c(O)ccc3nc2-1`, the outcome with U-251 [4] was inactive.
As to `C[C@@H]1O[C@@H](O[C@H]2CC[C@]3(C=O)[C@H]4CC[C@]5(C)[C@@H](C6=CC(=O)OC6)CC[C@]5(O)[C@@H]4CC[C@]3(O)C2)[C@H](O)[C@H](O)[C@H]1O` [CONVALLATOXIN], the result (with U-251 [4]; in [5]; in the data set on U-251 [6]; in the data set on U-251 [7]; in the data set with U-251 [8]; in the data set on U-251 [10]) was Active. The result in the data set on U-251 [12] was Active. In data set [1], the EC50 was 0.02 µM. Moreover, the Activity in data set [9] is 50%; in data set [11] it was 77%; in the data set on U-251 [2] it was “Non-toxic”; in the data set with U-251 [3], “Non-toxic”.
Take `C[C@]12CC[C@H]3[C@@H](CC[C@]4(O)C[C@@H](O)CC[C@]34C=O)[C@@]1(O)CC[C@@H]2C1=CC(=O)OC1` [STROPHANTHIDIN]: the Activity result in the data set on U-251 [2] and in the data set with U-251 [3] was “Non-toxic” in each case.
As for `COc1c(O[C@@H]2O[C@H](CO[C@@H]3O[C@@H](C)[C@H](O)[C@@H](O)[C@H]3O)[C@@H](O)[C@H](O)[C@H]2O)cc2oc(C)cc(=O)c2c1O`, the GI50 in the data set with HT-29 was 6 µM; in the data set on MCF7, 0.8 µM; with A549 it was 0.4 µM.
The compound `CO[C@H]1C[C@H](O[C@H]2CC[C@]3(C=O)[C@H]4CC[C@]5(C)[C@@H](C6=CC(=O)OC6)CC[C@]5(O)[C@@H]4CC[C@]3(O)C2)O[C@H](C)[C@H]1O[C@@H]1O[C@H](CO[C@@H]2O[C@H](CO)[C@@H](O)[C@H](O)[C@H]2O)[C@@H](O)[C@H](O)[C@H]1O` displayed an EC50 in data set [1] of 0.04 µM. The Activity entry in the data set on U-251 [2] and in the data set on U-251 [3] was “Non-toxic” each time.
